GSK3A inh: inhibitors of human GSK-3 alpha kinase. P49840. ADP-Glo luminescence, 60 min. inhibition, % at 10 µM. actives 0.1% (n = 320,000). AID 2650;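 active = more than half of replicates show inhibition above 20%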;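 also: GST-tagged GSK-3 alpha with peptide substrate and 25 µM ATP; 0% = DMSO neutral wells and 100% = GW8510 positive control wells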
GSK3B inh: inhibitors of human GSK3beta kinase. GST-GSK3beta kinase, ADP-Glo luminescence, 60 min; stronger effect = lower value. actives 0.038% (n = 300,000). AID 2097. activity score (negative = inhibition), % at 10 µM. P49841;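 active = more than half of replicate wells score below -50%, meaning over 50% inhibition versus plate controls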;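 also: 0% = median DMSO wells and -100% = median GW8510 positive control wells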
Target sequence (P49841 whole entry, looked up): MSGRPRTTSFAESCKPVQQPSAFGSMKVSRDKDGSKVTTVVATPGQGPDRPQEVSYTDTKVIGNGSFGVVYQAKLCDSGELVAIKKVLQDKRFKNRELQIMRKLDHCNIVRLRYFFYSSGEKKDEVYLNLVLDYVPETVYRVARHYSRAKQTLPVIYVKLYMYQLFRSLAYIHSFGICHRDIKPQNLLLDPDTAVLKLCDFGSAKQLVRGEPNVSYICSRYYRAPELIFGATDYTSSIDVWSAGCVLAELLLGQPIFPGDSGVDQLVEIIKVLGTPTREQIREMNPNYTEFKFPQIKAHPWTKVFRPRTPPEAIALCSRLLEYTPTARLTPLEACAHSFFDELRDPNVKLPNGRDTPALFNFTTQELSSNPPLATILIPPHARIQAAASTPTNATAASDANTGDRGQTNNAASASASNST
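Assay system: GST-fused GSK3beta enzyme, cell-free / Medium: Tris pH 7.5 buffer with MgCl2, DTT, BSA, heparin / Also added: peptide substrate plus 25 µM ATP (final) / Compound: 10 µM single point / Timing: kinase reaction with compound 60 min at room temperature / Detection: ADP-Glo luminescence / Benchmarks: DMSO neutral wells and GW8510 at 20 µM as positive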
MEKK2wt PB1 HTS: raises or lowers MEK5 binding to wildtype human MEKK2 PB1 domain; bead flow cytometry, Alexa488-MEK5 binding to MEKK2 WT; actives lie on both sides; Q9Y2U5; binding response (% of control), % at 10 µM; AID 1531; actives 1.1% (n = 290,000); in the data active = binding response below about 67% or above about 130%
STK33 inh: human STK33 kinase inhibition; Q9BYT3; purified STK33, MBP phosphorylation, ADP-Glo luminescence; inhibition, % at 10 µM; actives 0.073% (n = 320,000);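 active = inhibition at or above 25%, using the most active replicate where run in duplicate; inactive = inhibition below 25%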
MEKK2 mut-MEK5: signal of MEK5 binding to mutant human MEKK2 PB1 domain; bead flow cytometry, Alexa488-MEK5 binding to MEKK2 mutant; percent response, % at 10 µM; actives 0.35% (n = 290,000); in the data active = percent response above about 24%, passing the limit was not always enough
MEKK3 PB1 HTS: raises or lowers MEK5 binding to the human MEKK3 PB1 domain | bead-based flow cytometry, Alexa488-MEK5 binding to MEKK3; actives lie on both sides; 0 = blocked by unlabeled MEK5, 100 = vehicle | binding response (% of control), % at 10 µM | actives 1.4% (n = 290,000) | AID 1529;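 active = binding response more than 3 SD above or below the average of its plate-row segment, actives on both sides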;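 also: Alexa488 bead fluorescence after subtracting the streptavidin-only scavenger bead signal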
MEKK2wt confirm: raises or lowers MEK5 binding to wildtype human MEKK2, retest. actives 2.4% (n = 5,900). shares compounds with MEKK3 PB1 HTS. binding response (% of control), % at 10 µM. AID 1892. bead flow cytometry, Alexa488-MEK5 binding to MEKK2 WT; actives lie on both sides; in the data active = binding response below about 16% or above about 210%; inactive = in between
MEKK2mut-MEK5: signal of MEK5 binding to mutant human MEKK2, retest. percent response, % at 10 µM. AID 1893. shares compounds with MEKK3 PB1 HTS. actives 2% (n = 5,900). bead flow cytometry, Alexa488-MEK5 binding to MEKK2 mutant; in the data active = percent response mostly above about 71%, no sharp cut-off; inactive = mostly below about 38%;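 also: higher means compound restores mutant binding toward wildtype level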
MEKK3 confirm: confirmation of inhibitors of MEK5 binding to human MEKK3. shares compounds with MEKK3 PB1 HTS. bead flow cytometry, Alexa488-MEK5 binding to MEKK3; stronger effect = lower value. binding response (% of control), % at 10 µM. actives 1.8% (n = 5,900). AID 1894;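 active = binding response below 72% of control, or above a set upper limit, though filed actives all read lower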;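 also: 100% = DMSO only wells and 0% = binding blocked by excess unlabeled MEK5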
Numbers without * were called inactive; . = not tested or not shown; [ ] = another dose, or the depositor's remark. This is a sample that favours compounds with a hit; in the whole collection about 2.1% have one here.

SMILES	GSK3A inh	GSK3B inh	MEKK2wt PB1 HTS	STK33 inh	MEKK2 mut-MEK5	MEKK3 PB1 HTS	MEKK2wt confirm	MEKK2mut-MEK5	MEKK3 confirm
CC(C(=O)c1ccc(-c2ccccc2)cc1)[n+]1cccc(NC(=O)c2ccccc2)c1 (stereo not given)	12.9	-12.8	224.0*	0.1	62.0*	108.0	195.0	51.0	106.0
CN1CCN(NC(=O)C2CC2)CC1	-1.1	-1.3	104.0	-0.5	0.0	142.0*	106.0	-3.0	103.0
CCOC(=O)Nc1ccc2nc(N3CCCCCC3)sc2c1	-2.1	-3.2	75.0	-0.6	8.0	87.0	.	.	.
COc1ccccc1NC(=O)C(C/C=C(\C)Cl)C(C)=O (stereo not given)	-1.7	3.9	83.0	0.8	-9.0	79.0*[inhibitor]	103.0	-6.0	101.0
CC1(c2ccc(OC(F)F)cc2)NC(=O)N(CC(=O)Nc2ccc(S(N)(=O)=O)cc2)C1=O (stereo not given)	-0.4	-1.5	49.0	.	-17.0	46.0*[inhibitor]	95.0	-5.0	97.0
CCS(=O)(=O)c1ccc(O)c(NC(=O)COc2ccc(OC)cc2)c1	-2.8	-3.6	96.0	-0.7	-2.0	90.0	.	.	.
COC(=O)N1C(=O)[C@@](c2ccccc2)(C(C)C)N1C(=O)OC	-1.9	3.7	83.0	-0.4	-13.0	94.0	.	.	.
Cc1cccc(N=C2NC(=O)/C(=C/C=C/c3ccco3)S2)c1	-3.4	-6.3	91.0	0.1	-2.0	64.0*[inhibitor]	84.0	-14.0	94.0
O=[N+]([O-])c1cc(C(F)(F)F)ccc1NCCCCNS(=O)(=O)c1ccc(Cl)cc1	-0.7	2.7	120.0	-0.7	0.0	100.0	.	.	.
Nc1ccc(N)c(C(=O)O)c1	-3.7	0.3	25.0*[inhibitor]	0.0	-58.0	47.0*[inhibitor]	57.0	-20.0	57.0*
CCOC(=O)c1c(C)[nH]c2cc(Br)c(O)cc12	11.0	4.1	2.0*[inhibitor]	1.8	5.0	2.0*[inhibitor]	102.0	4.0	106.0
COC(=O)CCC(=O)OC1(C)C(=O)C2=CN(C(CO)CO)C(c3ccc(OC)cc3)=CC2=C(Br)C1=O (stereo not given)	-2.8	4.1	91.0	1.3	-2.0	82.0*[inhibitor]	98.0	-2.0	93.0
CCN1C(=O)N[C@@H](c2ccco2)C(C(C)=O)=C1C	-3.3	-1.2	97.0	0.6	-1.0	102.0	.	.	.
O=C(COc1coc(CN2CCN(c3ccc(F)cc3)CC2)cc1=O)NCC1CCCO1 (stereo not given)	-1.5	2.8	.	-1.7	.	.	.	.	.
C/C(=N\OC(=O)c1c(-c2ccccc2Cl)noc1C)c1ccncc1	2.3	0.2	55.0	-0.5	-16.0	48.0*[inhibitor]	106.0	4.0	103.0
Cn1c(=O)cc(N2CCOCC2)[nH]c1=O	-0.3	0.1	70.0*[inhibitor]	-0.2	-20.0	75.0	106.0	7.0	105.0
O=C1CCN(Cc2cccnc2)CCN1[C@H](CO)Cc1ccccc1	4.4	0.6	102.0	-1.4	-6.0	101.0	.	.	.
CCCOc1cccc(C(=O)NC(=S)Nc2ccc(N3CCN(C)CC3)cc2)c1	2.3	-2.3	152.0*	1.2	46.0	103.0	147.0	12.0	106.0
Cc1ccc(C)c(S(=O)(=O)N2CCN(CC(=O)Nc3sccc3C#N)CC2)c1	0.0	-1.8	107.0	-0.4	0.0	162.0*	94.0	-2.0	100.0
N#C/C(=C/c1ccc(-c2ccc(S(N)(=O)=O)cc2)o1)c1nc2ccccc2s1	1.5	.	28.0*[inhibitor]	-2.5	45.0	63.0*[inhibitor]	96.0	3.0	103.0
COc1ccc(C)cc1NC(=O)CCC(=O)Nc1ccc2nc(N3CCN(C)CC3)cc(C)c2c1	-1.9	1.5	.	-0.2	.	.	.	.	.
CCC(C)NC(=O)CN1C(=O)c2cccc3cccc1c23 (stereo not given)	-0.7	-0.2	100.0	-0.5	5.0	102.0	.	.	.
CC1=NN(c2cccc(C(=O)O)c2)C(=O)/C1=C\C=C\c1ccco1	-1.9	6.4	97.0	0.8	-3.0	102.0	.	.	.
Cc1cc(C)cc(NC(=O)CN2CCC(NC(=O)c3ccccc3F)CC2)c1	-1.5	.	135.0*	-0.9	8.0	104.0	117.0	6.0	101.0
O=[N+]([O-])c1ccccc1Nc1nc(-c2cccnc2)cs1	1.9	2.3	111.0	-15.3	5.0	108.0	.	.	.
SMILES	GSK3A inh	GSK3B inh	MEKK2wt PB1 HTS	STK33 inh	MEKK2 mut-MEK5	MEKK3 PB1 HTS	MEKK2wt confirm	MEKK2mut-MEK5	MEKK3 confirm
COC(=O)c1ccc(C(=O)OC)c(NC(=O)C(C)(C)C)c1	-0.5	-3.1	103.0	0.8	-1.0	109.0	.	.	.
Oc1ccc(/C=N/Nc2cc(N3CCCC3)nc(N3CCCC3)n2)cc1	0.7	-2.0	117.0	0.2	11.0	120.0	.	.	.
CN(CC(=O)NCc1cccs1)S(=O)(=O)c1cccc2nsnc12	2.3	-5.6	3.0*[inhibitor]	0.0	-21.0	2.0*[inhibitor]	107.0	7.0	103.0
CCOC(=O)C1CCN(C(=O)CCS(=O)(=O)c2ccc3c(c2)n(C)c(=O)c(=O)n3C)CC1	.	2.1	95.0	-1.0	-1.0	100.0	.	.	.
C[C@@H]1CC[C@]2(O[C@@H](CCO)C[C@@H](O)[C@@H]2O)O1	-0.2	-2.7	98.0	0.0	5.0	105.0	.	.	.
COc1cccc(NC(=O)c2ccc(NCCCN3CC(C)CC(C)C3)c([N+](=O)[O-])c2)c1 (stereo not given)	.	0.9	139.0*	.	19.0	111.0	147.0	16.0	109.0
CCS(=O)(=O)c1ccc(O)c(NC(=O)COc2ccc(C)cc2)c1	-0.8	1.9	106.0	0.9	0.0	154.0*	109.0	7.0	101.0
Cc1ccc(NC(=O)CCCN2C(=O)NC(C)(C)C2=O)cc1	0.8	.	.	-0.6	.	.	.	.	.
CN(C)CC(C)(C)CNC(=S)NCc1ccc2c(c1)OCO2	-4.8	-2.3	104.0	-0.2	3.0	128.0*	99.0	3.0	106.0
CN=C(c1ccc([N+](=O)[O-])cc1)N1CCCCC1	1.0	-3.9	93.0	-1.1	-4.0	94.0	.	.	.
